According to ChEMBL document CHEMBL4425103, “Diving into the Water: Inducible Binding Conformations for BRD4, TAF1(2), BRD9, and CECR2 Bromodomains” (J Med Chem, 2016):
pIC50: −log10 of the molar value.

How the values were obtained:
[1] = target: Chromatin remodeling regulator CECR2 (Homo sapiens, UniProt Q9BXF3); test: Binding affinity to wild type CECR2 (unknown origin) assessed as change in melting temperature at 10 uM by SYPRO red dye based differential scanning fluorimetry
Procedure, shortened: (§1)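 Differential scanning fluorimetry: aggregate removed by centrifugation, then bromodomain at 4 µM final with 10X SYPRO Red, 10 µM compound and 0.2% DMSO in 20 mM HEPES pH 7.7, 100 mM NaCl. Heated 25 to 95 °C, fluorescence read at 1 °C steps. Apparent Tm taken from melt curves; mean of at least five wells for CECR2.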

[2] = system: T1, Chromatin remodeling regulator CECR2 (Homo sapiens), Q9BXF3 [M506I]; test: Binding affinity to CECR2 M506I mutant (unknown origin) assessed as change in melting temperature at 10 uM by SYPRO red dye based differential scanning fluorimetry; procedure, shortened: as §1
T1 sequence (whole entry): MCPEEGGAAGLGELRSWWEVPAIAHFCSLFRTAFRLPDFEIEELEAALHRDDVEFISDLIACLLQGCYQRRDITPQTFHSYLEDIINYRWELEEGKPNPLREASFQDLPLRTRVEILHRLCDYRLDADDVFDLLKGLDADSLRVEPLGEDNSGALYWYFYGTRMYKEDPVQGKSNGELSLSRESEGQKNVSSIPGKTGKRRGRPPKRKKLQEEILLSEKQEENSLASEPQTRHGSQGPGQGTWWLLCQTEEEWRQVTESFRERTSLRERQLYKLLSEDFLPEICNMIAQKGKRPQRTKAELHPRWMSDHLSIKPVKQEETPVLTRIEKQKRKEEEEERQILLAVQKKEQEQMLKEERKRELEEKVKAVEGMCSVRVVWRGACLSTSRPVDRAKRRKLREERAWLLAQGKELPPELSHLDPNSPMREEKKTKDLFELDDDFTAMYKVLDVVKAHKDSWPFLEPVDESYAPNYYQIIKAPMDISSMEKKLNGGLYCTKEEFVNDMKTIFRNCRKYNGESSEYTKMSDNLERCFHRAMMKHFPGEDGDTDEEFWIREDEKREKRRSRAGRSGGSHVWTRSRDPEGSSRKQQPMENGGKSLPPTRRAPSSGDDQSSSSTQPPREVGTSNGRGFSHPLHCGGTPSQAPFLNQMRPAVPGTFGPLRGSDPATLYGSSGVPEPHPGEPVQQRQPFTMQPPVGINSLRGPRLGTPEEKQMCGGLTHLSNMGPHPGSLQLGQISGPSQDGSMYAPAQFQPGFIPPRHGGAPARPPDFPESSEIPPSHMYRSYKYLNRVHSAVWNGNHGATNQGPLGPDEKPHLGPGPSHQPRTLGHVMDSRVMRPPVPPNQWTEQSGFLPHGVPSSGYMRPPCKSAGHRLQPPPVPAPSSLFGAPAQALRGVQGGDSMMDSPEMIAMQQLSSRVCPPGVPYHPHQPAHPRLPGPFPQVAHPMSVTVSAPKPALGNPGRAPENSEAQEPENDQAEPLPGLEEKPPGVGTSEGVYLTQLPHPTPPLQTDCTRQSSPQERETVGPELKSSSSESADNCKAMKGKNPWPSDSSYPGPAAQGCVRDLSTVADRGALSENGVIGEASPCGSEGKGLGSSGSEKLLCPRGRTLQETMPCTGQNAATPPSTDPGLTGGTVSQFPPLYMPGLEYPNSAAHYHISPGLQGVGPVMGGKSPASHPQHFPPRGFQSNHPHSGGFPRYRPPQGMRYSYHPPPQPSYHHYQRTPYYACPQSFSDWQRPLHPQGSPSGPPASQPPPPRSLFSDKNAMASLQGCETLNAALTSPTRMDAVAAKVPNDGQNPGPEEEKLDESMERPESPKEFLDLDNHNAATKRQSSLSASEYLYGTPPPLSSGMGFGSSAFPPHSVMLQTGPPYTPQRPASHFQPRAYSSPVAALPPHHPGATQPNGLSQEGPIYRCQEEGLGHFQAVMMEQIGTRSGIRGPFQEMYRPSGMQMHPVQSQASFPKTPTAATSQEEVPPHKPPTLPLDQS

Peregrin = target: T2, Peregrin (Homo sapiens, UniProt P55201); test: Displacement of biotinylated JQ1 analog from recombinant His-tagged BRPF1 (unknown origin) incubated for 10 mins by TR-FRET assay
T2 sequence (P55201 whole entry): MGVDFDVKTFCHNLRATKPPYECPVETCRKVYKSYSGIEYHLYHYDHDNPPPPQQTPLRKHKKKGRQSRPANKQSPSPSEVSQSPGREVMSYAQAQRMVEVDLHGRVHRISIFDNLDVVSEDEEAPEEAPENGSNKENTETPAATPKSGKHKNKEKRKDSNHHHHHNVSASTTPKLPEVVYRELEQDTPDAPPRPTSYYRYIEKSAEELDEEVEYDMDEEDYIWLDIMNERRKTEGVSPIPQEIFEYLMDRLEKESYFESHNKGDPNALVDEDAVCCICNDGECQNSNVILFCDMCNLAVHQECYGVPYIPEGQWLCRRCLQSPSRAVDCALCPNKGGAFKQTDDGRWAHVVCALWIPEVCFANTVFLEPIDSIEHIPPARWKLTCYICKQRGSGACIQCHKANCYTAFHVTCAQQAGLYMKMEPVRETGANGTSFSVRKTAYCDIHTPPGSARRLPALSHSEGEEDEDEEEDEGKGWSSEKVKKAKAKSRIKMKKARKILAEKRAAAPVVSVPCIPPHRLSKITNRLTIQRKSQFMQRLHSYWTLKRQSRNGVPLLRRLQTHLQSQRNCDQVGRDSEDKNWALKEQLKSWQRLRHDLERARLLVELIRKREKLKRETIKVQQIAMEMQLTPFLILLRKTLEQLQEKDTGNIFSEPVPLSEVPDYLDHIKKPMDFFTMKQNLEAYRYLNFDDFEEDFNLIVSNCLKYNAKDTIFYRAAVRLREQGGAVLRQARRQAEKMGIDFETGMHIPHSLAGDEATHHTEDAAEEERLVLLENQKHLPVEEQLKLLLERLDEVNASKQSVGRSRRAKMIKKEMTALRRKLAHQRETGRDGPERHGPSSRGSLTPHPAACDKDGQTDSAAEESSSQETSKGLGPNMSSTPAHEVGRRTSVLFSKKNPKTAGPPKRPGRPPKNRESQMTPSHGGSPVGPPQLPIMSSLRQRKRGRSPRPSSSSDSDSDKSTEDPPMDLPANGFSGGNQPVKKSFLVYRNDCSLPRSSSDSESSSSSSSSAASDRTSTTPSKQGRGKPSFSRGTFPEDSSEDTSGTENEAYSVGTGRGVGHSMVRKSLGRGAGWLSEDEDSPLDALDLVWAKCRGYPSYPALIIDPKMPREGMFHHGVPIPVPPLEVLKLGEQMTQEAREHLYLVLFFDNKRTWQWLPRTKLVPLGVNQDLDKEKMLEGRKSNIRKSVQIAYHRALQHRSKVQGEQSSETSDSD
Procedure, shortened: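 Bromodomain, then biotinylated ligand, each added with 10 min incubation. Anti-His europium (0.2 nM) plus streptavidin-APC followed for 40 min. 10-point titrations in duplicate, at least 2 independent runs.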

Chain of Chromatin remodeling regulator CECR2 (Q9BXF3 whole entry, looked up): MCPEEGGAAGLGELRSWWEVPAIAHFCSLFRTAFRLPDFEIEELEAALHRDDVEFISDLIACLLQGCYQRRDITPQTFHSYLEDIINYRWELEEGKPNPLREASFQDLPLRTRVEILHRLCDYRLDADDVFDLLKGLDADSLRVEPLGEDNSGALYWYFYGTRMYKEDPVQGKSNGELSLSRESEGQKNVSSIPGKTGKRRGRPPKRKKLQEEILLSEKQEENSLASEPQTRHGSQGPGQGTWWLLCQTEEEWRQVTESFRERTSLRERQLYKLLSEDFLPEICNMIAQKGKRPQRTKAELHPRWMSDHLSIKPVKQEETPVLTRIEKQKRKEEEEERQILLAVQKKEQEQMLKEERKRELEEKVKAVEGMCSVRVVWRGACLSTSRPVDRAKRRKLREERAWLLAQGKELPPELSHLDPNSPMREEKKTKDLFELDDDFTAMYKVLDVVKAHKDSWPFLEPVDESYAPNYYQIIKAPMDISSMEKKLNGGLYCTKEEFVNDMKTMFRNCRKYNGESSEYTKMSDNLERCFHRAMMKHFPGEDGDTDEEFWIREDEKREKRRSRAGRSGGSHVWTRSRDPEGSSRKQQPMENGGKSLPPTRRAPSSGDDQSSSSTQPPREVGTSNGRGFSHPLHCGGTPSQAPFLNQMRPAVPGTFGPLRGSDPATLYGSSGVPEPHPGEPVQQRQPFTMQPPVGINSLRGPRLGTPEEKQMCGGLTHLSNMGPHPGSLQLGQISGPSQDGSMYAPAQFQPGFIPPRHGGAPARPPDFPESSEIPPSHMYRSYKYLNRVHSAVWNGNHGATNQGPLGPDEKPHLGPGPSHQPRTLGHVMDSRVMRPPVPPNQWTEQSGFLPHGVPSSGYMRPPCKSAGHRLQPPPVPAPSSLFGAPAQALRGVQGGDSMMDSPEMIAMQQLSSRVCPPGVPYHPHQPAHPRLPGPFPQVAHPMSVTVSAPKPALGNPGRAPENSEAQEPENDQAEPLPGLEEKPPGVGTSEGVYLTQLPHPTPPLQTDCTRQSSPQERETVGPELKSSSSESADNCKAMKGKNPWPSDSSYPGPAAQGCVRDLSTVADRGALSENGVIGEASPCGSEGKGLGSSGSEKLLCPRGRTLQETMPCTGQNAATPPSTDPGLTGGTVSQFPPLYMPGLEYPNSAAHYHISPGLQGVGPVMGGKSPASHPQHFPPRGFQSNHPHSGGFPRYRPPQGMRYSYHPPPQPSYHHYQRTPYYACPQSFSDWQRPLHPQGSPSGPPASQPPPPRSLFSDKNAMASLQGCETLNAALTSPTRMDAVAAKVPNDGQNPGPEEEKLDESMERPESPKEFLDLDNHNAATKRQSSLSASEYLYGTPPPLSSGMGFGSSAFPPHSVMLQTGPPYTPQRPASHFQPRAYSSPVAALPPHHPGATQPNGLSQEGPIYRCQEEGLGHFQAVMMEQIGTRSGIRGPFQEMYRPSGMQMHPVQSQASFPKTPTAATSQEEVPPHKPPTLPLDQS

Row | ΔTm [1] [°C] | ΔTm [2] [°C] | pIC50 (Peregrin) | Structure (SMILES)
1 | 6 | 2 | < 4.70 | C=CCn1cc(-c2cccc(C(=O)N(C)C)c2)c2cc[nH]c2c1=O
2 | 6 | 3 | 5.82 | CN(C)C(=O)c1cccc(-c2cn(C)c(=O)c3[nH]ccc23)c1
